Screening data deposited in PubChem by several laboratories.
Hits are enriched below; roughly 2.6% of the tested compounds scored in any of these assays.
core dimer inh: inhibitors of HCV core protein dimerization, primary screen, biochemical, TR-FRET, high-throughput; TR-FRET GST/Flag-core106 dimerization, 1536-well; inhibition, % at 5 µM; hit rate 0.33% among 300,000; AID 1899, 2009;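 active means inhibition above the mean of all tested compounds plus 3 SD, set per screening campaign, cut at about 45% in these data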
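assay system = GST-tagged and Flag-tagged HCV core protein residues 1-106 | controls = unlabelled core106 and no-GST-core106 wells | incubation = compound-protein-antibody incubation 4 h at 22.5 °C | probe or stimulus = Eu donor and XL665 acceptor anti-tag antibodies | read-out = % inhibition based on acceptor/donor emission ratio | signal = TR-FRET 671 and 617 nm emission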
NadD block: inhibitors of S. aureus NadD, primary screen, biochemical, colorimetric, uHTS. Nicotinate-nucleotide adenylyltransferase NadD (Staphylococcus aureus N315). purified NadD enzyme, colorimetric absorbance read-out. inhibition, % at 20 µM. hit rate 0.78% among 360,000. AID 602399, 2012; in the data active means inhibition above about 26%
rCAG RNA binder: binders of r(CAG) RNA repeats, primary screen, biochemical, fluorescence. inhibition, % at 3 µM. hit rate 1.3% among 370,000. r(CAG) RNA repeat, TO-PRO-1 dye displacement fluorescence;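 active means inhibition above the plate cutoff, the mean of all test compounds on that plate plus 3 SD, cut at about 35% in these data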;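 further: 0% = DMSO alone and 100% = 100 µM mitoxantrone as full dye displacement; higher means more dye released from RNA so lower well fluorescence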
ABHD5-PLIN5 inh: ABHD5-PLIN5 interaction inhibitors, primary screen, cell lysate, split luciferase complementation, luminescence; Perilipin-5 (Homo sapiens) + 1-acylglycerol-3-phosphate O-acyltransferase ABHD5 (Homo …; Split G. princeps luciferase complementation, 4 h; inhibition, % at 4 µM; hit rate 0.78% among 360,000; AID 602281, 2012;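 active means inhibition above the mean inhibition across every tested compound plus 3 SD, cut at about 22% in these data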;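 further: 0% = DMSO only wells and the 100% control is not disclosed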
Target sequence (Q00G26 whole entry, looked up): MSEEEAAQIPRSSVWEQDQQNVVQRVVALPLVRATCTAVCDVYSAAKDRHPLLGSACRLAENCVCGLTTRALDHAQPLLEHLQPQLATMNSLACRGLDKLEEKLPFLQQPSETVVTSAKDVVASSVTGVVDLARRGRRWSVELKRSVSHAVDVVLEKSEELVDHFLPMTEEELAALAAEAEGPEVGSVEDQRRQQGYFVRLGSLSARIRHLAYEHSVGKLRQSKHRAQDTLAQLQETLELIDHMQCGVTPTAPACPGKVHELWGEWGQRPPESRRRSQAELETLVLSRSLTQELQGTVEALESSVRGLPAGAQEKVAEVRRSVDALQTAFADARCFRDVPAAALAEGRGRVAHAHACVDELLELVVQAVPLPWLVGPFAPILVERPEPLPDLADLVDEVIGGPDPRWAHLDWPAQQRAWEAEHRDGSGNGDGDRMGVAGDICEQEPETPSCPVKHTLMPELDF
Target sequence (Q8WTS1 whole entry, looked up): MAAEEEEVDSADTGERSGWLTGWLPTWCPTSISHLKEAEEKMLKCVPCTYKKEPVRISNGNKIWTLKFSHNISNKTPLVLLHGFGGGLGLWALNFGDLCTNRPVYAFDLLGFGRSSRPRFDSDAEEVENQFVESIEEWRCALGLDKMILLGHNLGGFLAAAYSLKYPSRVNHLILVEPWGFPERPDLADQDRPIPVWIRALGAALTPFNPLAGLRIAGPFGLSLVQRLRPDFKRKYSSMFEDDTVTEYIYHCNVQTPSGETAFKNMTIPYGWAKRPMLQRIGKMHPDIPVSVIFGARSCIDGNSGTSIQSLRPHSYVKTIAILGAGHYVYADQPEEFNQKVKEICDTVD
NadD inh conf: inhibitors of S. aureus NadD, confirmation, biochemical, colorimetric, single concentration. inhibition, % at 20 µM. purified S. aureus NadD, colorimetric enzyme assay. hit rate 13% among 2,000. AID 624309, 2012. shares compounds with NadD block; in the data active means inhibition mostly above about 42%, no sharp cut-off; inactive means mostly below about 42%
Starred values were filed as active, the others as inactive.

N#Cc1nc(-c2ccc(OCc3ccc(Cl)cc3)cc2)oc1NCCCn1ccnc1 was read as core dimer inh -3, NadD block 30*, rCAG RNA binder 1, ABHD5-PLIN5 inh 4 and NadD inh conf 7.
COc1cc(C2C(C#N)=C(N)N(Nc3ccccc3)C3=C2C(=O)CC(C)(C)C3)ccc1OCc1cccc(F)c1 (configuration not stated) was read as core dimer inh 35, NadD block 31*, rCAG RNA binder 11, ABHD5-PLIN5 inh -10 and NadD inh conf 13.
For Cc1cc(=O)oc2cc(OCc3ccc(C(=O)OCC(=O)Nc4ccc(N(C)C)cc4)cc3)ccc12 the results were NadD block 35*, rCAG RNA binder 15, ABHD5-PLIN5 inh 5 and NadD inh conf 5.
Screening Cc1ccc(Cl)cc1NC(=O)N(C)CCOC(=O)Nc1cccc(Cl)c1 returned rCAG RNA binder 2.
CCC1CCCCN1c1ccc([N+](=O)[O-])cc1/C=N/NC(=O)Cn1c2ccccc2c(=O)c2ccccc21 (configuration not stated) was read as core dimer inh 47*, NadD block 51*, rCAG RNA binder 3, ABHD5-PLIN5 inh 2 and NadD inh conf 3.
For CCCC(=O)N1CCC1(C)C(=O)NS(=O)(=O)c1cc(C)ccc1F (configuration not stated) the results were NadD block 0, rCAG RNA binder 2 and ABHD5-PLIN5 inh 7.
For CC1CCC2(CCC(=O)N2CCCOC(=O)Nc2cccc(C(F)(F)F)c2)CC1 (configuration not stated) the results were rCAG RNA binder -1.
Screening Cc1cccc(NC(=O)/C=C/c2ccc([N+](=O)[O-])s2)c1 returned core dimer inh -13, NadD block 6, rCAG RNA binder 2 and ABHD5-PLIN5 inh 2.
Screening CCc1ccc(C2=NNC(=Nc3cccc(S(=O)(=O)N(C)C)c3)SC2)cc1 returned core dimer inh 6, NadD block 34*, rCAG RNA binder 21, ABHD5-PLIN5 inh -33 and NadD inh conf 24.
O=c1c(/C=N/Nc2ccccc2)c(Sc2nnnn2-c2ccccc2)nc2ccccn12 was read as NadD block 31*, rCAG RNA binder 14, ABHD5-PLIN5 inh 0 and NadD inh conf 6.
Screening Cc1c(C(=O)NCC2CCCO2)oc2ccc(Br)cc12 (configuration not stated) returned core dimer inh -1, NadD block 1, rCAG RNA binder 2 and ABHD5-PLIN5 inh -8.
Screening CCOC(=O)[C@]12CCC=C1N(Cc1ccc(Cl)cc1Cl)C(=O)[C@H](CC(=O)NCCCN1CCCC1=O)C2 returned NadD block -6, rCAG RNA binder 0 and ABHD5-PLIN5 inh 1.
O=C(Nc1ccc(C2=NCCN2)cc1)c1ccc(C(=O)Nc2ccc(C3=NCCN3)cc2)c([N+](=O)[O-])c1 was read as core dimer inh 18, NadD block 50*, rCAG RNA binder 23, ABHD5-PLIN5 inh 7 and NadD inh conf 22.
`CCCCc1nc2ccccc2c(=O)n1NC(=O)c1c(O)c2c(n(CC(C)C)c1=O)CCCC2` gave NadD block 33*, rCAG RNA binder 0, ABHD5-PLIN5 inh -1 and NadD inh conf 14.
`O=C(Nc1nc(-c2cccnc2)cs1)c1ccccc1Cl` gave core dimer inh 4, NadD block 3, rCAG RNA binder 0 and ABHD5-PLIN5 inh 0.
Cc1ccc(OCC(=O)NNC(=O)c2ccc(F)c(S(=O)(=O)N3CCOCC3)c2)cc1C was read as NadD block -5, rCAG RNA binder 8 and ABHD5-PLIN5 inh 1.
Screening CS(=O)c1ccccc1O (configuration not stated) returned core dimer inh 9, NadD block 0, rCAG RNA binder 4 and ABHD5-PLIN5 inh 3.
`Cc1ccc(Cl)cc1Nc1nc(-c2sc(NC(=O)c3cccc(Cl)c3)nc2C)cs1` gave core dimer inh -20.
For Cc1ccc(CNC(=O)c2ccc(N3CCC4(CC3)CC(c3ccccc3)=NO4)c(NC(=O)c3ccc(Br)cc3)c2)cc1 the results were core dimer inh 7, NadD block 36*, rCAG RNA binder 11, ABHD5-PLIN5 inh -5 and NadD inh conf 13.
COc1cccc(-c2ccc(CC[C@H]3O[C@H]4CC[C@@H](CO)O[C@H]4C[C@H]3NS(C)(=O)=O)cc2)c1 was read as rCAG RNA binder 7.
Screening Cn1c(CNC(=O)c2ccc(Cl)c(Cl)c2)nnc1SCC(=O)Nc1sc2c(c1C#N)CCCC2 returned core dimer inh 2, NadD block 45*, rCAG RNA binder 1, ABHD5-PLIN5 inh -2 and NadD inh conf 9.
`CC1(C(=O)NS(=O)(=O)c2ccc(C#N)cc2)CCN1C(=O)C1(c2ccc(Cl)cc2)CCC1` (configuration not stated) gave NadD block -3, rCAG RNA binder 15 and ABHD5-PLIN5 inh -7.
`CSc1ccc(C(c2c(C)[nH][nH]c2=O)c2c(C)[nH][nH]c2=O)cc1` gave core dimer inh -2, NadD block -2, rCAG RNA binder 8 and ABHD5-PLIN5 inh -14.
Screening O=C(CCN1C(=O)/C(=C/c2ccccc2)SC1=S)Nc1ccccn1 returned core dimer inh 8, NadD block 1, rCAG RNA binder 5 and ABHD5-PLIN5 inh -5.
For CCc1csc(N2[C@H](CN(CCOC)S(=O)(=O)c3ccccc3[N+](=O)[O-])[C@H](c3ccccc3)[C@@H]2CO)n1 the results were rCAG RNA binder 7.
For Cn1c(NCc2ccccc2F)nc2cc(-c3cccc(C(F)(F)F)c3)sc2c1=O the results were NadD block 12, rCAG RNA binder 2 and ABHD5-PLIN5 inh 5.
`COc1ccc(/C=N/NC(=O)c2nc(Cl)c(Cl)c(N)c2Cl)cc1COc1ccc(F)cc1F` gave core dimer inh 53*, NadD block 53*, rCAG RNA binder 6, ABHD5-PLIN5 inh -4 and NadD inh conf 4.
`Cc1c2cnn(CC(=O)Nc3c(F)c(F)cc(F)c3F)c(=O)c2c(C)n1Cc1ccccc1F` gave core dimer inh 55*, NadD block 32*, rCAG RNA binder 18, ABHD5-PLIN5 inh 1 and NadD inh conf 46.
Screening Cc1noc(C)c1NC(=O)N(C)C[C@@H]1Oc2c(NC(=O)c3ccncc3)cccc2C(=O)N([C@H](C)CO)C[C@@H]1C returned NadD block 36*, rCAG RNA binder 0, ABHD5-PLIN5 inh 13 and NadD inh conf 57*.
CC(C)Cn1c(=O)c(C(=O)Nc2ccccc2S(N)(=O)=O)c(O)c2ccccc21 was read as core dimer inh 0, NadD block 33*, rCAG RNA binder 8, ABHD5-PLIN5 inh 1 and NadD inh conf 65*.
For CCOC(=O)/C=C1\CN(CCC(C)C)S(=O)(=O)c2ccccc21 the results were core dimer inh -2, NadD block 8, rCAG RNA binder -9 and ABHD5-PLIN5 inh 5.
